# From PubChem
# A selection: hits, their analogues and other compounds. The true share with any hit is near 2.7%.
# OXTR agonist = human OXTR agonists, primary screen, fluorescence, CHO-OTR cells, Fluo-8 calcium; Fluo-8 calcium fluorescence; normalized: DMSO 0%, oxytocin 100%; activation, % at 3 µM; actives 0.32% (n = 320,000);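 active = activation above the mean of all tested compounds plus 3 SD, cutoff set per screening run, cut at about 20% in these data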;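 note: peak over basal fluorescence ratio from a 100 s FLIPR kinetic read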
# Target sequence (P30559 whole entry, looked up): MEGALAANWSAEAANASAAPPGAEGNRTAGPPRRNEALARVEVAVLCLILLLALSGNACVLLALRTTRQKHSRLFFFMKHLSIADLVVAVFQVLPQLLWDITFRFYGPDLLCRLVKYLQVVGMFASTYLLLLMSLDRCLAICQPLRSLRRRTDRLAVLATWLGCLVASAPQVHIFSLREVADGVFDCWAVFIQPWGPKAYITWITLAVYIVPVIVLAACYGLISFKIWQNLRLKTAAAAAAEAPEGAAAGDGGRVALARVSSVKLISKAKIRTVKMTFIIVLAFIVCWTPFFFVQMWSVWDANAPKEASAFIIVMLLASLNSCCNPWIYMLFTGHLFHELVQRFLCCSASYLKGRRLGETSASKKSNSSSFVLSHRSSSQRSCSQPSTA
# OXTR potentiator = human OXTR potentiators, primary screen, fluorescence, CHO-OTR cells, Fluo-8 calcium; Oxytocin receptor (Homo sapiens), P30559; Fluo-8 calcium fluorescence, potentiator mode; 0% = oxytocin EC15, 100% = EC100; activation, % at 3 µM; actives 0.061% (n = 320,000); AID 2445, 2010;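 active = activation above that plate's cutoff, the mean activation of tested compounds plus 3 SD, cut at about 6.6% in these data, passing the limit was not always enough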;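 note: 100% uses oxytocin at 75 nM as the full agonist control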
#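 System: human OTR in CHO cells; Also added: sub-maximal oxytocin, roughly EC15; Timing: compound 6 min at room temperature before oxytocin, 100 s read; Technique: Fluo-8 intracellular calcium fluorescence, ex 470-495, em 515-575 nm; Controls: oxytocin EC15 low and EC100 high; Replication: singlicate.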
# CHO parental Ca = ATP-evoked calcium signal inhibitors, parental CHO, primary screen, counter-screen for OX1R antagonist project, cell-based, fluorescence, Fluo-8 calcium dye. parental CHO-K1, ATP-induced calcium, Fluo-8 fluorescence. actives 0.63% (n = 330,000). inhibition, % at 5.6 µM. AID 463079, 2010;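 active = inhibition above that plate's mean sample inhibition plus 3 SD, cut at about 26% in these data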;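 note: 0% = ATP-challenged DMSO wells and 100% = DMSO wells without ATP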
#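 test system = CHO parental line | reagent = ATP stimulus | measured by = intracellular calcium via Fluo-8 no-wash fluorescent dye | control set = ATP and no-ATP DMSO wells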
# V1R ag counter = agonists of human V1a receptor, primary screen, counter-screen for OXTR agonist project, fluorescence, CHO-V1R cells; Vasopressin V1a receptor (Homo sapiens), P37288; Fluo-8 calcium fluorescence, agonist mode; 0% DMSO, 100% 3 nM vasopressin; activation, % at 3 µM; actives 0.25% (n = 320,000);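 active = activation above the mean activation of all tested compounds plus 3 SD, per screening run, cut at about 20% in these data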;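 note: signal is peak over basal fluorescence ratio across a 100 second FLIPR read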
# OX1R antag-1 = antagonists of human orexin 1 receptor (OX1R); OX1R-expressing cells, FRET antagonist read-out; AID 485270, 2010; actives 1.8% (n = 330,000); inhibition, % at 6.6 µM; in the data active = inhibition mostly above about 38%, no sharp cut-off; inactive = mostly below about 40%;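 note: 0% = agonist challenge alone and 100% = reference antagonist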
# OX1R antag-2 = OX1R (HCRTR1) antagonists, primary screen, fluorescence, CHO/OX1R cells, Fluo-8 calcium, orexin A; Orexin/Hypocretin receptor type 1 (Homo sapiens), O43613; Fluo-8 calcium fluorescence; inhibition, % at 5 µM; actives 0.43% (n = 330,000); AID 434989, 2010;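 active = inhibition above its plate's threshold, mean inhibition of all tested compounds on the plate plus 3 SD, cut at about 37% in these data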;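 note: 0% = orexin A challenge wells and 100% = SB-334867-A antagonist wells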
# Active calls of the source: *.
SMILES,OXTR agonist,OXTR potentiator,CHO parental Ca,V1R ag counter,OX1R antag-1,OX1R antag-2
O=C(NCCCN1CCN(CCCNC(=O)c2cc([N+](=O)[O-])ccc2Cl)CC1)c1cc([N+](=O)[O-])ccc1Cl,-0.8,0.2,1.4,-0.3,71.9*,3.2
Cc1ccccc1OCCCCn1cnc2ccccc21,9.6,-4.0,49.8*,6.5,12.6,0.3
C[C@H](NC(=O)c1nc[nH]c1C(=O)NC1CCNCC1)C(=O)OCc1ccccc1,2.8,5.4,-2.8,0.3,5.1,0.0
Cc1ccc(Nc2ccc3nonc3c2[N+](=O)[O-])cc1,-2.1,-8.0,-16.6,-0.7,64.3*,-6.8
CCOC(=O)c1cc([N+](=O)[O-])sc1NC(=O)CC,-1.7,-14.2,-7.8,-0.3,61.3*,-14.4
CN(C)c1cc(-c2ccc([N+](=O)[O-])cc2)oc(=O)c1Cl,-1.0,-4.3,-11.9,-0.5,49.3*,-21.3
COc1ccc(NC(=O)c2cc(-c3ccc(C)c(C)c3O)n[nH]2)cc1Cl,7.2,-19.9,24.3,7.7,50.0*,0.2
CCOC(=O)N1CCc2c(sc(NC(=O)CN(CC)CC)c2C#N)C1,-0.2,-3.1,-11.8,-0.2,4.9,-14.4
CCn1c(SCC(=O)Nc2nc3ccccc3s2)nc2c(c1=O)SC(C)C2 (stereo unspecified),2.9,-14.0,14.3,3.3,38.9,19.8
N#Cc1ccsc1NC(=O)COC(=O)c1cc2ccccc2cc1O,3.7,-8.5,-13.7,3.9,41.1*,-8.3
CCCn1c(Oc2ccccc2)nc2c1c(=O)n(C)c(=O)n2C,-2.0,-5.8,-9.2,0.5,2.0,-14.4
CCn1c2ccccc2c2cc(NC(=O)CSc3nnc(-c4ccccc4OC)n3N)ccc21,-1.9,-2.9,-11.0,0.2,55.9*,-10.1
Cc1csc2c(N3CCN(S(=O)(=O)c4ccc(Cl)cc4)CC3)ncnc12,0.9,1.1,-9.3,1.1,9.2,-11.1
Fc1ccc2[nH]c3c(N4CCN(c5ccccc5)CC4)ncnc3c2c1,15.1,-32.6,58.8*,10.8,117.6*,67.5*
O=C(OCCNc1nc(-c2ccccc2)nc2ccccc12)c1ccncc1,-0.2,-10.0,-4.4,0.6,57.3*,6.7
CCOC(=O)C1(C)NC(c2cccs2)C2C(=O)N(c3ccc(OC)cc3)C(=O)C21 (stereo unspecified),-1.2,-6.9,-23.1,-1.5,0.6,-9.9
O=C(NCc1nnc(SCC(=O)N2CCN(c3ccccc3)CC2)o1)c1c(F)cccc1Cl,0.2,-4.4,-10.8,1.5,5.8,-33.3
O=C(Nc1cccc([N+](=O)[O-])c1)c1ccncc1,1.7,-0.7,-7.0,2.0,65.5*,-0.5
CNC(=O)c1c(I)c(C(=O)NCC(=O)Nc2c(I)c(C(=O)O)c(I)c(C(=O)NCCO)c2I)c(I)c(N(C)C(C)=O)c1I,0.9,1.3,8.3,0.1,8.9,5.3
CC(C)(Oc1ccc(Cl)cc1)C(=O)Nc1ccncc1,7.9,-26.3,36.7*,6.0,38.0,19.2
COc1ccc(/C(O)=C2/C(=O)C(=O)N(CCN3CCOCC3)C2c2ccccn2)cc1 (stereo unspecified),1.9,-1.8,-2.8,1.0,68.3*,-6.0
CCOC(=O)c1[nH]c(C)c(C(=O)N2CCN(c3ccc(F)cc3)CC2)c1C,1.8,-3.3,-9.1,1.0,1.4,-8.2
COc1ccccc1NC(=O)c1ccccc1-c1nc(-c2ccccc2OC)no1,-1.7,-2.1,-19.7,-0.7,54.8*,10.2
COCCn1c(C)cc(C(=O)CN2C(=O)NC3(CCCCCCC3)C2=O)c1C,1.1,-2.0,-14.6,1.1,63.1*,-2.3
CCOC(=O)c1cc([N+](=O)[O-])sc1N,-1.5,-13.0,4.1,-0.6,34.7,-11.2
Cc1ccccc1C(=O)c1cccn1CC(=O)NCC(C)c1ccccc1 (stereo unspecified),-2.6,-11.2,-23.4,-1.8,38.9*,15.8
CCCCN(C(=O)CCC(=O)Nc1cc(C)on1)C(C(=O)NC1CCCC1)c1ccc(OCC)cc1 (stereo unspecified),-1.8,2.0,-16.5,-1.7,14.9,-42.7
